The list is not random: actives were taken first. Their share in the collection is about 2.1%.
Mot1-301 SUMO = SUMOylation pathway inhibition by Mot1-301 growth rescue; S. cerevisiae Mot1-301 growth rescue, ATP luminescence, 38.5C; percent above DMSO median, 100 means doubled; growth rescue, % at 18.8 µM; hit rate 1% among 320,000; AID 2716;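 active means every valid replicate shows activation above 250% relative to neutral control wells; inactive means the rest, any valid replicate at or below 250%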;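 further: OY570 slx delta 5 strain wells were the positive control but not used for scaling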
UCH37 DUB inh = blocks the human deubiquitinase UCH37; Q9Y5K5; purified proteasome/UCH37, Ub-AMC cleavage fluorescence; inhibition, % (no concentration beside the values); hit rate 0.33% among 330,000; AID 588478;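 active means mean inhibition over replicate wells above about 20%, limit read from the data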;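 further: 0% = compound-free wells with enzyme and 100% = wells lacking proteasome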
Target sequence (Q9Y5K5 whole entry, looked up): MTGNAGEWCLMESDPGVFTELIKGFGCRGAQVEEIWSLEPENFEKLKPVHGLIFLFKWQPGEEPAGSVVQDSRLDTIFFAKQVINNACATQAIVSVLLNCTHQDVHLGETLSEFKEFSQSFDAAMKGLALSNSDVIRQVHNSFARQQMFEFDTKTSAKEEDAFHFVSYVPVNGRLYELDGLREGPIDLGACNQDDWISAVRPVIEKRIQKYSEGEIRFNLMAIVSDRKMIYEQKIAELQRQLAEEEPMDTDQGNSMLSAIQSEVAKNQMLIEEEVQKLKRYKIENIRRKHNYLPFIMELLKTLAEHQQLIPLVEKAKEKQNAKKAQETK
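Signal – fluorescence, ex 355 nm, em 460 nm · System – Proteasome-bound UCH37 · Input – 0.15 nM proteasome as dispensed · Timing – 30 min preincubation with enzyme, 25 min cleavage at room temperature · Read-out basis – percent inhibition of cleavage signal versus uninhibited and no-proteasome wells · Medium – Tris-HCl pH 7.4 with ATP-MgCl2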
Cardiac RTF inh = cardiac RTF calcium desensitization. inhibition, % at 7.15 µM. P19429+P45379. IANBD-labeled cardiac RTF, Ca2+ fluorescence. hit rate 0.12% among 340,000;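 active means inhibition above the mean inhibition of all tested compounds plus 3 SD, cut at about 17% in these data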;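 further: assay run at fixed EC70 calcium of 1.6 mM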
cardiac RTF act = increases calcium sensitivity of human cardiac regulated thin filaments; IANBD-labeled TnC RTF fluorescence at EC20 calcium; 0% EC20 calcium, 100% full calcium; activation, % at 7.2 µM; AID 493008; P19429+P45379; hit rate 0.24% among 340,000;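 active means activation above the mean over all tested compounds plus 3 SD, cut at about 30% in these data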;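 further: rise in fluorescence read as greater calcium sensitivity of cardiac thin filaments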
Efflux pump inh = blocks antifungal efflux pumps in multiplex yeast assay | AID 485275 | inhibition, % at 10 µM | S. cerevisiae Candida pump triplex, Nile Red efflux | hit rate 0.44% among 330,000;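 active means plate passing quality check with inhibition over a set limit, or well fluorescence over plate mean plus 4 SD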;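 further: Nile Red retained in pooled yeast measured as flow cytometry median fluorescence; 0% = buffer negative control and 100% = Enniatin B positive control; higher means more Nile Red kept so more efflux inhibition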
ARNT-TACC3 inh = ARNT/TACC3 interaction disruption | Q9Y6A5 | hit rate 0.66% among 390,000 | AlphaScreen His-ARNT PAS-B/GST-TACC3 binding, luminescence; TACC3 fragment carries E629A point mutation | inhibition, % at 9.99 µM;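 active means mean inhibition of replicates at least 50% and at least half of replicates each reaching 50%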;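 further: 0% = complete ARNT plus TACC3 wells and 100% = ARNT alone without TACC3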
Cmpd fluor yeast = compound fluorescence in yeast efflux pump counter-screen; shares compounds with Efflux pump inh; S. cerevisiae AD/pABC3, flow cytometry; fluorescence ratio to DMSO, % at 10 µM; hit rate 4% among 1,700;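 active means fluorescence ratio to DMSO above its plate's cutoff, the plate mean ratio plus 5 SD, cut at about 210% in these data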;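 further: unstained yeast with no Nile Red so the signal is compound autofluorescence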
Mdr1 pump inh = Candida Mdr1 efflux pump inhibition. S. cerevisiae AD/CaMDR1, Nile Red efflux, flow cytometry. hit rate 1% among 1,700. shares compounds with Efflux pump inh. inhibition, % at 10 µM; in the data active means inhibition above about 26%;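 further: 0% = DMSO vehicle and 100% = reference inhibitor; higher means more Nile Red retained so more efflux inhibition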
CaCdr2 efflux inh = inhibitors of Candida albicans Cdr2 efflux pump; shares compounds with Efflux pump inh; S. cerevisiae AD/CaCDR2, Nile Red retention, flow cytometry; Nile Red retention ratio vs DMSO, % at 10 µM; hit rate 4% among 1,700; AID 588520; in the data active means Nile Red retention ratio vs DMSO above about 190%;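 further: higher ratio means more blocking of Cdr2 efflux of the dye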
CaCdr1 efflux inh = inhibitors of Candida albicans Cdr1 efflux pump; shares compounds with Efflux pump inh; S. cerevisiae AD/CaCDR1, Nile Red efflux, flow cytometry; inhibition, % at 10 µM; hit rate 1% among 1,700;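 active means inhibition above the screen-wide mean plus twice its standard deviation, cut at about 32% in these data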
* marks the source's active call; other numbers are inactive results; i = inactive; . = no result shown; + = active, no number.

SMILES	Mot1-301 SUMO	UCH37 DUB inh	Cardiac RTF inh	cardiac RTF act	Efflux pump inh	ARNT-TACC3 inh	Cmpd fluor yeast	Mdr1 pump inh	CaCdr2 efflux inh	CaCdr1 efflux inh
COc1ccc(/C=C(\C#N)C(=O)Nc2cccc3ncccc23)cc1OC	-8	5	-3	1	0	1	97	0	97	0
Cc1cc(NC(=O)CCC(=O)N(CC(=O)NC2CCCC2)Cc2ccc(F)cc2)no1	-9	5	-2	5	0	1	110	0	114	0
COc1cccc(C=NNC(=S)Nc2cccnc2)c1	.	2	.	.	.	.	.	.	.	.
CCOc1ccccc1-c1nc(C(N)=O)c2[nH]c(=O)n(-c3cccc(C)c3)c2n1	4	-6	10	-1	0.7*	1	94	1	114	1
CCNC(=O)COC(=O)CCC(=O)c1cccs1	-1	-1	-4	-7	0	-5	.	.	.	.
CCN1C(=O)[C@H]2[C@@H](c3ccc(-c4cccc(Cl)c4)cc3)N3CCCC[C@@]3(C(=O)OC)[C@H]2C1=O	14	0	-2	6	0.7*	7	98	0	119	0
CCCCCCC(=O)O	.	1	-6	2	0	0	.	.	.	.
O=C(COC(=O)Cn1cnc2ccccc2c1=O)NNC(=O)c1ccc(Br)cc1	-4	5	-2	1	0.8*	-4	105	0	97	0
Cc1ccc2nc(N3CCN(c4cccc(C)c4C)CC3)c3nnnn3c2c1	-10	-79	-2	1	0	-2	.	.	.	.
O=C(/C=C/c1ccccc1)OCC(=O)c1c[nH]c2ccccc12	62	5	1	0	0	-4	.	.	.	.
CCOC(=O)NC(=O)/C(N=Nc1cccc(C(F)(F)F)c1)=C(\C)O	9	0	.	.	0	.	.	.	.	.
Cc1cc2oc(=O)c(CC(=O)NCCCN(C)C)c(C)c2c2occ(C(C)(C)C)c12	11	-193	.	.	0.9*	.	108	0	89	0
NS(=O)(=O)c1ccc(NC(=O)CSc2nnc(Cc3cccs3)n2-c2ccccc2)cc1	3	-5	2	3	0	-2	104	0	97	0
COc1cc(C(=O)Oc2cccc(C=NNC(=O)c3cccnc3)c2)cc(OC)c1OC	.	6	.	.	.	.	.	.	.	.
CC1(C)Cc2ccccc2C(NN=Cc2ccc(Cl)cc2)=N1	.	6	.	.	.	.	.	.	.	.
Cc1nn(C)c(C)c1C=NNC(=O)C(C)(C)Oc1ccc(Cl)cc1	.	3	.	.	.	.	.	.	.	.
Cn1c(=O)c(C#N)c(-c2ccc(F)cc2)c2cc(C(=O)c3cc(Cl)cc(Cl)c3O)cnc21	.	8	8	-5	0.3*	2	92	0	106	0
CCN(CC)CCC(c1cc(OC)c(OC)c(OC)c1)c1c(OC)cc(OC)c2c(C)cc(=O)oc12 (centres undefined)	-11	-1	-1	1	.	2	.	.	.	.
O=C1NCCCC1C(=O)NN=Cc1ccc(Cl)cc1 (centres undefined)	.	4	.	.	.	.	.	.	.	.
COc1ccc(C2=NOC(C(=O)NCc3ccco3)C2)cc1 (centres undefined)	-4	-2	2	2	0	-1	.	.	.	.
Cc1ccccc1N(CC(=O)NN=Cc1cc(Br)c(C)o1)S(C)(=O)=O	.	2	.	.	.	.	.	.	.	.
COc1ccccc1C(=O)COC(=O)/C=C/c1ccccc1	13	1	1	-1	6.2*	6	111	0	100	0
O=C(CNc1ccccc1)NN=Cc1cn(-c2ccccc2)nc1-c1ccccc1	.	0	.	.	.	.	.	.	.	.
CCOC(=O)NN=C(c1ccccc1)C1CCCCC1	.	2	.	.	.	.	.	.	.	.
Cc1ccc(C=NNC(=O)c2cccs2)cc1[N+](=O)[O-]	.	2	.	.	.	.	.	.	.	.
SMILES	Mot1-301 SUMO	UCH37 DUB inh	Cardiac RTF inh	cardiac RTF act	Efflux pump inh	ARNT-TACC3 inh	Cmpd fluor yeast	Mdr1 pump inh	CaCdr2 efflux inh	CaCdr1 efflux inh
O=C(C[C@H]1C=C[C@H](NC(=O)Nc2ccccc2)[C@H](CO)O1)NCc1ccccn1	.	.	.	.	.	3	.	.	.	.
COc1ccc(/C=C2/S/C(=N/N=C3CC4CCC3(C)C4(C)C)NC2=O)cc1 (centres undefined)	.	0	.	.	.	.	.	.	.	.
CCCCCOCC1CC(C/C(C)=N/NC(N)=O)(C(=O)OCC)C(=O)O1 (centres undefined)	2	.	7	-7	0	-8	.	.	.	.
Cc1ccc(-n2nc3c(=O)n(CC(=O)NCCc4ccccc4C)nc(C)c3c2C)cc1	-6	-1	-11	0	4.2*	-20	106	0	102	0
Cc1cc(C)nc(SCC(=O)NN=Cc2cccnc2)n1	.	1	.	.	.	.	.	.	.	.
O=C(NN=Cc1ccc([N+](=O)[O-])o1)c1ccccc1NS(=O)(=O)c1cccs1	.	16	.	.	.	.	.	.	.	.
CCN1C(=O)[C@H]2[C@@H](c3ccc(-c4cccc(Cl)c4)c(OC)c3)N3CCCC[C@@]3(C(=O)OC)[C@H]2C1=O	18	4	2	3	0	2	.	.	.	.
Cc1occc1-c1nnc(SCC(=O)N2CCN(c3ccc(F)cc3)CC2)n1C	0	2	-2	6	0	2	.	.	.	.
CCN1CCN(C2=CC3=CC(=C(C#N)C#N)CCC3CC2)CC1 (centres undefined)	.	32*	i	+	.	-5	140	1	203*	0
Nc1ccc2nc(-c3cccc(-c4nc5ccc(N)cc5[nH]4)c3)[nH]c2c1	14	-8	-3	-4	2.1*	-33	101	0	119	0
Cc1ccc(S(=O)(=O)CCSc2nccn2C)cc1	-9	6	-2	-8	3.3*	-1	98	0	99	0
CC(CNC(=O)c1ccc(OC2CCN(Cc3ccccn3)CC2)cc1)c1ccccc1 (centres undefined)	-7	.	-1	0	5.3*	3	102	0	96	0
O=C(CN1CCCc2ccccc21)N/N=C/c1c(O)ccc2ccccc12	-1	.	-6	6	13*	-1	94	0	106	0
COC(=O)C1CC(=NNS(=O)(=O)c2ccc(C)cc2)c2sccc2C1 (centres undefined)	.	7	.	.	.	.	.	.	.	.
COc1ccc(C2C(C#N)=C(N)N(c3ccccc3C#N)C3=C2C(=O)CCC3)cc1CN1CCCC1 (centres undefined)	1	3	-1	1	9.6*	15	103	0	91	0
COc1ccc(NC(=S)Nc2ccc(OC)cc2OC)c(OC)c1	-5	0	3	1	0	2	.	.	.	.
Cc1cccc(NC(=O)c2cc3cc([N+](=O)[O-])ccc3s2)n1	22	3	0	6	1.1*	-4	99	0	98	0

High-throughput results (PubChem BioAssay)
